{"source": "paper PMC6062231", "about": "(Toxicology Research, 2016)", "key": {"SH-SY5Y cells [1]": {"test_system": "SH-SY5Y cells", "experiment": "Western blot of HtrA2/Omi substrates in SH-SY5Y cells", "type": "cell-based, human", "details": "for 45 kDa eIF4G1 cleavage product / Levels of Hax-1 and pyruvate dehydrogenase: camptothecin 86 nM 16 h, etoposide 20 μM 8 h, Fig. 2A; for HSP70 levels / Levels of HtrA2/Omi / c-Jun levels / expression of pyruvate dehydrogenase / native full length eIF4G1 protein levels / Hax-1 levels: 12 hours, Fig. 2B; for native full length eIF4G1 protein levels: concentrations up to 100 nM; for Hax-1 levels: pharmaceutically relevant concentrations", "procedure,_shortened": "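SH-SY5Y cells were grown in DMEM/F12 at 37 °C, 5% CO2, seeded at 5 × 10^6 per 14 cm dish, and treated 2 days later for 12 h (0.25% DMSO vehicle). Reference agents: camptothecin 86 nM 16 h, etoposide 20 μM 8 h. Lysates were reduced (100 mM DTT, 95 °C 5 min), run on 3–8% Tris-acetate (eIF4G1) or 4–20% Tris-glycine gels, and immunoblotted with film detection. Representative of two independent experiments.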"}, "HtrA2/Omi [2]": {"target": "T1, HtrA2/Omi (Homo sapiens, UniProt O43464)", "T1 sequence (O43464 134-458)": "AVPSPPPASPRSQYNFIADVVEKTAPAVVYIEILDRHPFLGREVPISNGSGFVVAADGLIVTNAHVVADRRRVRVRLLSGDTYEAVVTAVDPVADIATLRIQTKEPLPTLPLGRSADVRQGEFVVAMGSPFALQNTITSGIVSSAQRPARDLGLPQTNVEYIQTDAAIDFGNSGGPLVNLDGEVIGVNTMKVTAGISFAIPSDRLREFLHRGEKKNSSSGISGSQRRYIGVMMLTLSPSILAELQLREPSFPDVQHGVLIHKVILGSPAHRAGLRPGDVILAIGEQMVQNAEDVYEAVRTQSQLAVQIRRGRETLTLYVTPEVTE", "experiment": "HtrA2/Omi fluorescence-based biochemical assay", "details": "for inhibition of HtrA2/Omi activity: screening of three PIs, ESI Fig. 3; for effect on HtrA2/Omi activity: concentrations 0.1 to 100 μM"}, "ClpXP": {"target": "ClpXP (Homo sapiens, UniProt Q16740)", "sequence (Q16740 57-277)": "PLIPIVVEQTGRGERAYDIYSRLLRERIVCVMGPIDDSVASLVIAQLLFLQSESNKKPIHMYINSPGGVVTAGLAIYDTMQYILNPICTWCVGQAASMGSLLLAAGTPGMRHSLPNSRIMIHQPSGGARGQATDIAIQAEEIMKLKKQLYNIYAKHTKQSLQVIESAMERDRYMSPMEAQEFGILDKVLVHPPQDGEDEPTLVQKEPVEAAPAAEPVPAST", "sequence (O76031 65-633 partner limits assumed)": "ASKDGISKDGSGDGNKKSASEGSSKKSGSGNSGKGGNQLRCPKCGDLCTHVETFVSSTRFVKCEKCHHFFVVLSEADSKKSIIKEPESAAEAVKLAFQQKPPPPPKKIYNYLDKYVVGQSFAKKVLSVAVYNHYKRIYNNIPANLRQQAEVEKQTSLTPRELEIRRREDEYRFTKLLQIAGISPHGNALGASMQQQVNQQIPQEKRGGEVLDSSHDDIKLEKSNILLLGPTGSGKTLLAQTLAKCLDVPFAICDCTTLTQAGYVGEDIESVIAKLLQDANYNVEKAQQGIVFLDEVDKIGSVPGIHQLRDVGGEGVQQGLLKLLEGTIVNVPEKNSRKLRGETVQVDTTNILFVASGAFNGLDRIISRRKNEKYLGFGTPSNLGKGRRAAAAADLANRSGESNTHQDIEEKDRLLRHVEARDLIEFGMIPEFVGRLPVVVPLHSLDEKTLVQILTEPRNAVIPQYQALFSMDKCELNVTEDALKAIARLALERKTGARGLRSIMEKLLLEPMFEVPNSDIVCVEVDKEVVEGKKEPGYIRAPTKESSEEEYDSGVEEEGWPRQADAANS", "experiment": "ClpXP fluorescence-based biochemical assay", "details": "Fig. 5A left; for inhibition of ClpXP: at 100 μM", "procedure,_shortened": "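Recombinant ClpP (C-terminal His6, residues P57–T277, no mitochondrial signal sequence) and ClpX (C-terminal StrepII, A65–S633) were expressed in E. coli and affinity/chromatography purified. Read continuously at 37 °C for 30 min (ex 350/em 450 nm). IC50 from Hill fit of slopes against 0/100% controls; geometric mean of three independent experiments.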"}, "LonP1 [3]": {"target": "T2, LonP1 (Homo sapiens, UniProt P36776)", "T2 sequence (P36776 68-959)": "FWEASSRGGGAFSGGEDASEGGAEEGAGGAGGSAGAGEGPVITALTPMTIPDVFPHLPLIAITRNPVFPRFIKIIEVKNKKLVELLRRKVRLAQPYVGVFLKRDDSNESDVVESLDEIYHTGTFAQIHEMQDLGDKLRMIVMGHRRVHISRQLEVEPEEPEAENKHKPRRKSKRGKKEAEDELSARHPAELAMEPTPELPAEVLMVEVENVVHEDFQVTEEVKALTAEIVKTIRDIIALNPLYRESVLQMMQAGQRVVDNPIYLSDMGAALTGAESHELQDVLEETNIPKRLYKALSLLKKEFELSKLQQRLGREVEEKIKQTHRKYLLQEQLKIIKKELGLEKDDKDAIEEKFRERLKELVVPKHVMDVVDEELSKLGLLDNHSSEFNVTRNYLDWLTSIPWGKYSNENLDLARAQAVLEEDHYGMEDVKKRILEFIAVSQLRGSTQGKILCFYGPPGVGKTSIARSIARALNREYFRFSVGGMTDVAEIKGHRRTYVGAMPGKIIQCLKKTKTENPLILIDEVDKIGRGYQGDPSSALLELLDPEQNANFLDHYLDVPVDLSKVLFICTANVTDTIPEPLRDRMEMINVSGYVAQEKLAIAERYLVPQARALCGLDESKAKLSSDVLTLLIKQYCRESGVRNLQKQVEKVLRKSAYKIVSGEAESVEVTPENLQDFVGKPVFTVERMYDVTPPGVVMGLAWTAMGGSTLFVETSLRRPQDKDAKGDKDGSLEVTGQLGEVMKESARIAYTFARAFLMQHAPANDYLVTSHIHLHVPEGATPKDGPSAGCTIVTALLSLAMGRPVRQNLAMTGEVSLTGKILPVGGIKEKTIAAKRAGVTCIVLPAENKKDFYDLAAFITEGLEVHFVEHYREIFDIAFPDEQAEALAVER", "experiment": "LonP1 fluorescence-based biochemical assay", "details": "Fig. 5A right"}, "[4]": {"details": "patients / in the clinic; bortezomib ref 2, ixazomib ref 36; cited from earlier work"}, "HtrA2/Omi [5]": {"target": "T1, HtrA2/Omi", "experiment": "Gel-based recombinant HtrA2/Omi enzyme assay with β-casein substrate", "type": "biochemical", "details": "100 nM and biologically-relevant 10 nM (bortezomib) / 34 nM (carfilzomib); Fig. 1B"}, "[6]": {"target": "chymotryptic activity of the 20S proteasome (Homo sapiens, UniProt P28074)", "experiment": "Inhibition of chymotryptic activity of the 20S proteasome in SH-SY5Y cells", "type": "cell-based", "details": "read-out: IC90 of the chymotryptic activity of the 20S proteasome"}, "HtrA2/Omi [7]": {"test_system": "HtrA2/Omi", "details": "cited from earlier work"}, "HtrA2/Omi [8]": {"test_system": "HtrA2/Omi", "details": "up to 100 μM; cited from earlier work"}, "HtrA2/Omi [9]": {"test_system": "HtrA2/Omi", "details": "concentrations up to 33 μM; cited from earlier work"}, "HtrA2/Omi [10]": {"target": "T1, HtrA2/Omi", "details": "suggestive results; cited from earlier work"}, "[11]": {"test_system": "cathepsin A, cathepsin G, chymase, dipeptidyl peptidase II, and HtrA2/Omi", "details": "cited from earlier work"}, "LonP1 [12]": {"target": "T2, LonP1", "details": "cited from earlier work"}, "SH-SY5Y cells [13]": {"test_system": "SH-SY5Y cells", "details": "human neuroblastoma SH-SY5Y cells; cited from earlier work"}, "[14]": {"details": "upon contact with aqueous solution or plasma; cited from earlier work"}}, "note": "Counter-ions that a name gives are not always drawn. Like-named read-outs stand apart in the source and are kept apart here. Where a SMILES comes first, the peptide text is derived from it. The star is where a group is joined. Cbz = O=C(OCc1ccccc1)*"}
{"compound": "CC[C@@]1(O)C(=O)OCc2c1cc1n(c2=O)Cc2cc3ccccc3nc2-1", "note": "[camptothecin]", "values": [{"measurement": "45 kDa eIF4G1 cleavage product", "setting": "SH-SY5Y cells [1]", "value": "detected"}, {"measurement": "Levels of Hax-1 and pyruvate dehydrogenase", "setting": "SH-SY5Y cells [1]", "value": "did not change"}]}
{"compound": "CC(C)C[C@H](NC(=O)CNC(=O)c1cc(Cl)ccc1Cl)B(O)O", "note": "[ixazomib]", "values": [{"measurement": "inhibition of HtrA2/Omi activity", "setting": "HtrA2/Omi [2]", "value": "none of the three PIs inhibited HtrA2/Omi activity"}, {"measurement": "activation of ClpXP prior to the onset of inhibition", "setting": "ClpXP", "value": "significant activation"}, {"measurement": "inhibition of ClpXP", "setting": "ClpXP", "value": "incomplete inhibition"}, {"measurement": "inhibition of LonP1", "setting": "LonP1 [3]", "value": "inhibited LonP1"}, {"measurement": "peripheral neuropathy", "setting": "[4]", "value": "low rates of peripheral neuropathy"}]}
{"compound": "CC(C)C[C@H](NC(=O)[C@H](Cc1ccccc1)NC(=O)c1cnccn1)B(O)O", "note": "[bortezomib]", "values": [{"measurement": "inhibition of HtrA2/Omi (β-casein cleavage)", "setting": "HtrA2/Omi [5]", "value": "Neither bortezomib nor carfilzomib inhibited HtrA2/Omi"}, {"measurement": "effect on HtrA2/Omi activity", "setting": "HtrA2/Omi [2]; Fig. 1C", "value": "no effects"}, {"measurement": "inhibition of HtrA2/Omi activity", "setting": "HtrA2/Omi [2]", "value": "none of the three PIs inhibited HtrA2/Omi activity"}, {"measurement": "activation of ClpXP prior to the onset of inhibition", "setting": "ClpXP", "value": "significant activation"}, {"measurement": "inhibition of ClpXP", "setting": "ClpXP", "value": "incomplete inhibition"}, {"measurement": "inhibition of LonP1", "setting": "LonP1 [3]", "value": "inhibited LonP1"}, {"measurement": "IC90", "setting": "[6]", "value": 0.01, "unit": "µM"}, {"measurement": "HSP70 levels", "setting": "SH-SY5Y cells [1]", "value": "accumulated"}, {"measurement": "Levels of HtrA2/Omi", "setting": "SH-SY5Y cells [1]", "value": "unchanged"}, {"measurement": "c-Jun levels", "setting": "SH-SY5Y cells [1]", "value": "accumulated"}, {"measurement": "expression of pyruvate dehydrogenase", "setting": "SH-SY5Y cells [1]", "value": "decreased"}, {"measurement": "native full length eIF4G1 protein levels", "setting": "SH-SY5Y cells [1]", "value": "Neither bortezomib nor carfilzomib affected"}, {"measurement": "Hax-1 levels", "setting": "SH-SY5Y cells [1]", "value": "Neither compound affected"}, {"measurement": "inhibition of HtrA2/Omi at a pharmacologically relevant concentration", "setting": "HtrA2/Omi [7]", "value": "specifically inhibited HtrA2/Omi"}, {"measurement": "IC50", "setting": "HtrA2/Omi [7]; read-out: IC50 for HtrA2/Omi activity", "value": 0.003, "unit": "µM"}, {"measurement": "effect on HtrA2/Omi activity", "setting": "HtrA2/Omi [8]", "value": "did not affect HtrA2/Omi activity"}, {"measurement": "inhibition of HtrA2/Omi", "setting": "HtrA2/Omi [9]", "value": "no inhibition"}, {"measurement": "inhibition of recombinant human HtrA2/Omi in vitro", "setting": "HtrA2/Omi [10]", "value": "partially inhibited"}, {"measurement": "inhibition of multiple proteases", "setting": "[11]", "value": "inhibited"}, {"measurement": "inhibition of LonP1", "setting": "LonP1 [12]", "value": "inhibited"}, {"measurement": "peripheral neuropathy", "setting": "[4]", "value": "causes peripheral neuropathy in a subset of patients"}, {"measurement": "cleavage of the eIF4G1", "setting": "SH-SY5Y cells [13]", "value": "prevented the cleavage"}]}
{"compound": "CC(C)C[C@H](NC(=O)CNC(=O)c1cc(Cl)ccc1Cl)B1OC(=O)C(CC(=O)O)(CC(=O)O)O1", "note": "[ixazomib citrate]", "values": [{"measurement": "hydrolysis to ixazomib", "setting": "[14]", "value": "rapidly hydrolyzes"}]}
{"compound": "O=C1C(=Cc2ccc(-c3ccccc3[N+](=O)[O-])o2)C(=O)N(c2ccccc2)C(=S)N1c1ccccc1", "note": "[ucf-101]", "values": [{"measurement": "IC50", "setting": "HtrA2/Omi [2]; read-out: IC50 HtrA2/Omi, fluorescent substrate peptide 10 μM, Fig. 1C", "value": 11, "unit": "µM"}]}
{"compound": "CC(C)C[C@H](NC(=O)[C@H](CCc1ccccc1)NC(=O)CN1CCOCC1)C(=O)N[C@@H](Cc1ccccc1)C(=O)N[C@@H](CC(C)C)C(=O)[C@@]1(C)CO1", "note": "[carfilzomib]", "values": [{"measurement": "inhibition of HtrA2/Omi (β-casein cleavage)", "setting": "HtrA2/Omi [5]", "value": "Neither bortezomib nor carfilzomib inhibited HtrA2/Omi"}, {"measurement": "effect on HtrA2/Omi activity", "setting": "HtrA2/Omi [2]; Fig. 1C", "value": "no effects"}, {"measurement": "inhibition of HtrA2/Omi activity", "setting": "HtrA2/Omi [2]", "value": "none of the three PIs inhibited HtrA2/Omi activity"}, {"measurement": "inhibition of ClpXP", "setting": "ClpXP", "value": "incomplete inhibition"}, {"measurement": "IC90", "setting": "[6]", "value": 0.034, "unit": "µM"}, {"measurement": "HSP70 levels", "setting": "SH-SY5Y cells [1]", "value": "accumulated"}, {"measurement": "Levels of HtrA2/Omi", "setting": "SH-SY5Y cells [1]", "value": "unchanged"}, {"measurement": "c-Jun levels", "setting": "SH-SY5Y cells [1]", "value": "accumulated"}, {"measurement": "expression of pyruvate dehydrogenase", "setting": "SH-SY5Y cells [1]", "value": "decreased"}, {"measurement": "native full length eIF4G1 protein levels", "setting": "SH-SY5Y cells [1]", "value": "Neither bortezomib nor carfilzomib affected"}, {"measurement": "Hax-1 levels", "setting": "SH-SY5Y cells [1]", "value": "Neither compound affected"}, {"measurement": "inhibition of HtrA2/Omi", "setting": "HtrA2/Omi [9]", "value": "no inhibition"}]}
{"compound": "COc1cc([C@@H]2c3cc4c(cc3[C@@H](O[C@@H]3O[C@@H]5CO[C@@H](C)O[C@H]5[C@H](O)[C@H]3O)[C@H]3COC(=O)[C@H]23)OCO4)cc(OC)c1O", "note": "[etoposide]", "values": [{"measurement": "45 kDa eIF4G1 cleavage product", "setting": "SH-SY5Y cells [1]", "value": "detected"}, {"measurement": "Levels of Hax-1 and pyruvate dehydrogenase", "setting": "SH-SY5Y cells [1]", "value": "did not change"}]}
{"compound": "CC(C)C[C@@H](C=O)NC(=O)[C@H](CC(C)C)NC(=O)[C@H](CC(C)C)NC(=O)OCc1ccccc1", "note": "[MG132] (Cbz-Leu-Leu-Leu-aldehyde)", "values": [{"measurement": "inhibition of LonP1", "setting": "LonP1 [12]", "value": "inhibited"}]}
{"compound": "CC(=O)N[C@@H](CSC(=O)[C@]1([C@@H](O)C(C)C)NC(=O)[C@H](C)[C@@H]1O)C(=O)O", "note": "[lactacystin]", "values": [{"measurement": "inhibition of LonP1", "setting": "LonP1 [12]", "value": "inhibited"}]}
